From ChEMBL document CHEMBL4811241, “Revisiting Pyrazolo[3,4-d]pyrimidine Nucleosides as Anti-Trypanosoma cruzi and Antileishmanial Agents” (J Med Chem, 2021)
Calls of active or inactive are those of the source. No cut-off for these calls is given here.

Key:
[1] = Toxicity in Swiss webster mouse infected with Trypanosoma cruzi Y trypomastigotes assessed as animal survival at 100 mg/kg, po qd for 5 days treatment started at 6 days post-infection and measured at 34 days post-infection; format: organism-based; details: in vivo, time 29 day
Summary of the method: (§1)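 Male Swiss Webster mice (18−20 g, 4−5 weeks) were infected i.p. with 10⁴ Y-strain bloodstream trypomastigotes from a donor mouse. Only mice with detectable parasitemia were treated, in groups of six. Oral gavage was given on days 6–10 post-infection, b.i.d. or q.d. as listed, in 10% Tween 80 vehicle, freshly prepared. Infected vehicle controls were included. Mortality was checked daily to 34 dpi as cumulative percentage.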

Trypanosoma cruzi [2] = assay: Antitrypanosomal activity against nifurtimox-sensitive Trypanosoma cruzi Tulahuen CL2 infected in Swiss mouse peritoneal macrophages assessed as inhibition of parasite growth measured after 7 days by spectrophotometric analysis; format: functional, organism-based; details: Tulahuen CL2, Peritoneal macrophage, 168 h
[3] = Toxicity in Swiss webster mouse infected with Trypanosoma cruzi Y trypomastigotes assessed as animal survival at 10 mg/kg, po qd for 5 days treatment started at 6 days post-infection and measured at 34 days post-infection; format: organism-based; details: in vivo, 696 h, time 29 day; summary of the method: as §1
Trypanosoma cruzi [4] = assay: Antitrypanosomal activity against Trypanosoma cruzi strain Y bloodstream trypomastigotes infected in Swiss Webster mouse assessed as reduction in parasitemia at 100 mg/kg, po qd for 5 days treatment started at 6 days post-infection and measured at 8 days post-infection by light microscopic analysis; format: functional, organism-based; details: time 2.0 day
Summary of the method: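 Male Swiss Webster mice, 18–20 g, six per group; only mice with detectable parasitemia treated. Oral gavage for 5 consecutive days (6–10 dpi); test compound given b.i.d. in 10% Tween 80, benznidazole once daily, formulations freshly prepared. Parasitemia counted by light microscopy in 5 μL blood; mortality checked daily to 34 dpi.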

[5] = tested on: Trypanosoma brucei rhodesiense; assay: Antitrypanosomal activity against Trypanosoma brucei rhodesiense STIB900 measured after 6 hrs by alamar blue dye based fluorimetry analysis; format: functional, organism-based; details: STIB900, 6 h
[6] = Selectivity index, ratio of CC50 for Swiss mouse peritoneal macrophages to IC50 for antileishmanial activity against amastigote form of Leishmania infantum MHOM/MA(BE)/67 infected in Swiss mouse peritoneal macrophages; format: toxicity; details: read-out: Ratio CC50/IC50
Summary of the method: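 Ratio of macrophage CC50 to L. infantum amastigote IC50, both taken from the same 5-day macrophage assay.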

[7] = Cytotoxicity against Swiss mouse peritoneal macrophages assessed as cell detachment, lysis and granulation measured after 5 days by microscopic analysis; format: cell-based, Peritoneal macrophage; details: time 5 day
Summary of the method: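 Scored within the Leishmania macrophage assay over 5 days: detachment, lysis and granulation judged semi-quantitatively by microscopy across at least 500 cells. CC50 derived from % reduction in normal cells versus untreated wells.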

Trypanosoma cruzi [8] = assay: Antitrypanosomal activity against intracellular amastigote form of Trypanosoma cruzi Y infected in Swiss Webster mouse cardiomyocytes assessed as inhibition of parasite growth incubated for 48 hrs by Giemsa staining based microscopic analysis; format: functional, organism-based; details: Cardiac muscle cell
Summary of the method: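 Primary 2D mouse embryo cardiac cell cultures, infected for 24 h, then washed and exposed for 48 h at 37 °C to a serial dilution. Cells fixed and stained with Giemsa; infected cells and parasites per infected cell scored in 200 host cells. Activity expressed from the inhibition index; two independent experiments run in duplicate.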

Trypanosoma cruzi [9] = assay: Antitrypanosomal activity against Trypanosoma cruzi Y bloodstream trypomastigotes assessed as inhibition of parasite growth incubated for 24 hrs by light microscopy; format: functional, organism-based
[10] = Cytotoxicity against human MRC-5 SV2 cells assessed as reduction in cell growth measured after 3 days by resazurin dye based fluorometric analysis; details: time 3 day
Trypanosoma cruzi [11] = assay: Antitrypanosomal activity against nifurtimox-sensitive Trypanosoma cruzi Tulahuen CL2 infected in human MRC-5 SV2 cells assessed as inhibition of parasite growth measured after 7 days by spectrophotometric analysis; format: functional, organism-based; details: Tulahuen CL2, MRC-5 SV2, 168 h
[12] = Cytotoxicity against Swiss Webster mouse 2D cardiomyocytes assessed as reduction in cell viability measured after 48 hrs by PrestoBlue assay; set-up: species or system Cardiac Muscle Cell; details: read-out: LC50
Summary of the method: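 Mouse embryo heart cells as monolayer (2D) or 3D aggregates (25 × 10³ cells/well on 1% agarose). Uninfected cultures exposed 48 h to rising concentrations. Morphology checked by light microscopy; viability read by PrestoBlue; CC₅₀ determined.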

[13] = Selectivity index, ratio of CC50 for human MRC-5 SV2 cells to IC50 for antitrypanosomal activity against nifurtimox-sensitive Trypanosoma cruzi Tulahuen CL2 infected in human MRC-5 SV2 cells; format: toxicity, cell-based; details: read-out: Ratio CC50/IC50
Summary of the method: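 Ratio of MRC-5SV2 CC50 (3-day resazurin assay) to IC50 against T. cruzi amastigotes in MRC-5SV2 cells (7-day CPRG assay).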

Leishmania infantum = assay: Antileishmanial activity against amastigote form of Leishmania infantum MHOM/MA(BE)/67 infected in Swiss mouse peritoneal macrophages assessed as reduction in parasite growth treated at 2 hrs post-infection and measured after 5 days by Giemsa staining based microscopic analysis; format: functional, organism-based; details: MHOM/MA(BE)/67, Peritoneal macrophage
Summary of the method: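 Swiss mouse peritoneal macrophages, harvested after 2-day potato-starch stimulation, infected 48 h after plating; compounds added 2 h post-infection.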

SMILES	survival at 696 h [1] [%]	IC50 (Trypanosoma cruzi [2]) [µM]	Activity [3]	Activity (Trypanosoma cruzi [4])	EC50 [5] [µM]	selectivity ratio [6]	CC50 at 120 h [7] [µM]	IC50 (Trypanosoma cruzi [8]) [µM]	IC50 (Trypanosoma cruzi [9]) [µM]	CC50 at 72 h [10] [µM]	IC50 (Trypanosoma cruzi [11]) [µM]	CC50 at 48 h [12] [µM]	selectivity ratio [13]	IC50 (Leishmania infantum) [µM]
O=C(Cn1ccnc1[N+](=O)[O-])NCc1ccccc1 [BENZNIDAZOLE]	100	1.96	Non-Toxic	Active										
Nc1ncnc2c1ccn2[C@@H]1O[C@H](CO)[C@@H](O)[C@H]1O [TUBERCIDIN]					0.036									
Nc1ncnc2c1cnn2[C@@H]1O[C@H](CO)[C@@H](O)[C@H]1O						> 60	> 64	2.46	> 81	> 64	0.29	> 500	> 219	1.06
Nc1ncnc2c1ccn2[C@@H]1O[C@H](CO)C[C@H]1O					0.00052									
Nc1ncnc2c1c(/C=C/c1ccccc1)nn2[C@@H]1O[C@H](CO)[C@@H](O)[C@H]1O						> 1	> 64			> 64	16.5		> 4	50.8
O=c1[nH]cnc2c1cnn2[C@@H]1O[C@H](CO)[C@@H](O)[C@H]1O						10	> 64			> 64	7.18		9	6.66
Nc1ncnc2c1c(-c1ccncc1)nn2[C@@H]1O[C@H](CO)[C@@H](O)[C@H]1O						> 3	> 64			> 64	21.5		> 3	25.4
C#Cc1nn([C@@H]2O[C@H](CO)[C@@H](O)[C@H]2O)c2ncnc(N)c12						1	≥ 8			≥ 46.5	2.78		20	10.4
Nc1ncnc2c1c(C(F)F)nn2[C@@H]1O[C@H](CO)[C@@H](O)[C@H]1O						1	0.25			2.42	8.3		< 1	0.25
NCc1nn([C@@H]2O[C@H](CO)[C@@H](O)[C@H]2O)c2ncnc(N)c12						4	8			59.3	11.1		5	2
Nc1ncnc2c1c(-c1ccc(C(F)(F)F)cc1)nn2[C@@H]1O[C@H](CO)[C@@H](O)[C@H]1O						> 1	> 64			> 64	6.34		> 10	57
Nc1ncnc2[nH]ncc12						> 355	> 64			2.46	0.57		5	0.18
NC(=O)c1nn([C@@H]2O[C@H](CO)[C@@H](O)[C@H]2O)c2ncnc(N)c12						1	8			0.25	0.25		1	8.11
Nc1ncnc2c1c(N)nn2[C@@H]1O[C@H](CO)[C@@H](O)[C@H]1O						1	8			23	7.64		3	6.82
